{"data": "Experimental data from different studies", "CSF1R": "Macrophage colony-stimulating factor 1 receptor (CSF1R, Homo sapiens, UniProt P07333)", "CSF1R autoinhibited": "Macrophage colony-stimulating factor 1 receptor, autoinhibited (CSF1R, Homo sapiens, UniProt P07333)", "note": "Lines come from different studies, so protocols differ."}
{"Compound": "CN(C)C1CCN(CC#Cc2nn(C3CCCC3)c3nc(NCc4ccccc4)ncc23)C1 (stereo not shown)", "target": "CSF1R", "read-out": "enzyme activity", "action": "inhibitor", "technique": "FRET", "concentration": "0.1 µM", "quantity": "inhibition", "value": "44%"}
{"Compound": "CC/C(=N\\NC(=O)NCc1cccc(O)c1)c1ccc(O)c(C)c1O", "target": "CSF1R", "read-out": "enzyme activity", "action": "inhibitor", "concentration": "0.1 µM", "quantity": "inhibition", "value": "-4.4%"}
{"Compound": "CC(C)(C)c1nc(-c2cccc(NS(=O)(=O)c3c(F)cccc3F)c2F)c(-c2ccnc(N)n2)s1", "target": "CSF1R", "read-out": "enzyme activity", "action": "inhibitor", "technique": "radiometric", "concentration": "1 µM", "quantity": "remaining activity", "value": "109%"}
{"Compound": "COc1cccc(CNC(=O)c2nc3scc(COCc4ccc(C(=O)O)cc4)c3c(=O)[nH]2)c1", "target": "CSF1R autoinhibited", "read-out": "cell-free assay", "technique": "competition with immobilised ligand", "concentration": "1 µM", "quantity": "remaining binding", "value": "100%"}
{"Compound": "N[C@@H]1CCN(c2nccc(-c3cnn4ncccc34)n2)C1", "target": "CSF1R autoinhibited", "read-out": "binding", "concentration": "1 µM", "quantity": "remaining binding", "value": "100%"}
{"Compound": "Cc1cnc(NC2CCOCC2)nc1-n1cnc(C(=O)NC(CN)c2cc(F)cc(Cl)c2)c1 (stereo not shown)", "target": "CSF1R", "read-out": "enzyme activity", "action": "inhibitor", "technique": "radiometric", "concentration": "1 µM", "quantity": "remaining activity", "value": "103%"}
{"Compound": "Nc1ncnc2occ(-c3ccc(NC(=O)Nc4cc(C(F)(F)F)ccc4F)cc3)c12", "target": "CSF1R", "read-out": "cell-free assay", "concentration": "20 µM", "quantity": "remaining signal", "value": "0%"}
{"Compound": "Nc1cnc(N2CCc3cc(S(=O)(=O)Nc4c(F)cc(Cl)cc4F)cc(N4CCCC4=O)c32)nc1", "target": "CSF1R autoinhibited", "read-out": "cell-free assay", "technique": "competition with immobilised ligand", "concentration": "1 µM", "quantity": "remaining binding", "value": "100%"}
{"Compound": "Cc1ccc(NC(=O)c2ccc(CN3CCN(C)CC3)cc2)cc1Nc1nccc(-c2cncc(-c3oncc3C)c2)n1", "target": "CSF1R", "read-out": "enzyme activity", "action": "inhibitor", "concentration": "0.5 µM", "quantity": "remaining activity", "value": "≤ 50%"}
{"Compound": "O=Nc1c(-c2c(O)[nH]c3ccccc23)[nH]c2ccccc12", "target": "CSF1R", "read-out": "cell-free assay", "concentration": "0.5 µM", "quantity": "remaining signal", "value": "83.2%"}
{"Compound": "CN(C)c1nccc(-c2cnc3ncccn23)n1", "target": "CSF1R autoinhibited", "read-out": "binding", "concentration": "1 µM", "quantity": "remaining binding", "value": "65%"}
{"Compound": "CC(=O)C1=C(C)N(c2cccc(C(F)(F)F)c2)C(=O)N[C@@H]1c1ccc(C#N)nc1", "target": "CSF1R", "read-out": "cell-free assay", "technique": "competition with immobilised ligand", "concentration": "1 µM", "quantity": "remaining binding", "value": "99.4%"}
{"Compound": "Cc1ccc(NC(=O)c2ccc(C)c(C(F)(F)F)c2)cc1C#Cc1nn(C2CCC(O)CC2)c2ncnc(N)c12 (stereo not shown)", "target": "CSF1R", "read-out": "cell-free assay", "concentration": "10 µM", "quantity": "remaining signal", "value": "4%"}
{"Compound": "CN(C)c1nccc(-c2cnn3ncccc23)n1", "target": "CSF1R autoinhibited", "read-out": "binding", "concentration": "1 µM", "quantity": "remaining binding", "value": "100%"}
{"Compound": "O=S(=O)(c1cccc2cnccc12)N1CCCNCC1", "target": "CSF1R", "read-out": "cell-free assay", "concentration": "0.5 µM", "quantity": "remaining signal", "value": "97.9%"}
{"Compound": "CO[C@@H](C)c1c(Nc2ccc([C@@H](N(C)C(=O)C3CCS(=O)(=O)CC3)C(F)(F)F)cc2)cnc2cc(Cl)nn12", "target": "CSF1R autoinhibited", "read-out": "cell-free assay", "technique": "competition with immobilised ligand", "concentration": "1 µM", "quantity": "remaining binding", "value": "88%"}
{"Compound": "Oc1ccc(-c2nc(-c3ccncc3)c(-c3ccc(F)cc3)[nH]2)cc1", "target": "CSF1R", "read-out": "cell-free assay", "concentration": "0.5 µM", "quantity": "remaining signal", "value": "96.9%"}
{"Compound": "CS(=O)(=O)Nc1cccc(-c2csc(NC(=O)CSc3nc4nccnc4c(=O)n3CCc3ccccc3)n2)c1", "target": "CSF1R", "read-out": "enzyme activity", "action": "inhibitor", "concentration": "10 µM", "quantity": "inhibition", "value": "8%"}
{"Compound": "FC(F)(F)c1ccc2c(c1)nc(-c1cccnc1)n2C1CC1", "target": "CSF1R autoinhibited", "read-out": "cell-free assay", "technique": "competition with immobilised ligand", "concentration": "1 µM", "quantity": "remaining binding", "value": "89%"}
{"Compound": "COc1cc2ncnc(Nc3ccc(F)c(Cl)c3)c2cc1OCCCN1CCOCC1", "target": "CSF1R", "read-out": "cell-free assay", "concentration": "0.5 µM", "quantity": "remaining signal", "value": "110%"}
{"Compound": "COc1cc2ncnc(Nc3ccc(Oc4ccccc4)cc3C)c2cc1OC", "target": "CSF1R", "read-out": "enzyme activity", "action": "inhibitor", "concentration": "1 µM", "quantity": "inhibition", "value": "24%"}
{"Compound": "Cc1cc(NC(=O)c2cccc3cc(-c4cccc5[nH]nc(N)c45)ccc23)ccc1F", "target": "Macrophage colony-stimulating factor 1 receptor (CSF1R, Homo sapiens, UniProt P07333, Y969C)", "read-out": "enzyme activity", "action": "inhibitor", "concentration": "0.1 µM", "quantity": "activity vs control", "value": "30%"}
{"Compound": "CCCOc1ccc(OC)c(F)c1C(=O)c1ccc(C(=O)N[C@@H]2CNC[C@H]2NC(=O)c2ccc3[nH]ncc3c2)cc1", "target": "CSF1R", "read-out": "enzyme activity", "action": "inhibitor", "concentration": "10 µM", "quantity": "remaining activity", "value": "27%"}
{"Compound": "c1cnn2ncc(-c3ccnc(N4CCC45COC5)n3)c2c1", "target": "CSF1R", "read-out": "binding", "concentration": "1 µM", "quantity": "remaining binding", "value": "100%"}
{"Compound": "CS(=O)(=O)N1CCCC(NC(=O)[C@H](CCC2CCCCC2)NC(=O)c2ccc(CNC(=O)c3cnc4ccccn34)cc2)C1 (stereo partly shown)", "target": "CSF1R autoinhibited", "read-out": "cell-free assay", "technique": "competition with immobilised ligand", "concentration": "0.1 µM", "quantity": "remaining binding", "value": "100%"}
{"Compound": "CCN(CC)CCNC(=O)c1c(C)[nH]c(/C=C2\\C(=O)Nc3ccc(F)cc32)c1C", "target": "CSF1R", "read-out": "cell-free assay", "concentration": "10 µM", "quantity": "inhibition", "value": "98%"}
{"Compound": "O=C1NC(=O)c2cc(Nc3ccc(F)cc3)c(Nc3ccc(F)cc3)cc21", "target": "CSF1R", "read-out": "cell-free assay", "concentration": "0.5 µM", "quantity": "remaining signal", "value": "104%"}
{"Compound": "COc1cc(-c2cn(C3CCc4c(F)cccc4N(CC(F)(F)F)C3=O)nn2)ccc1-n1cnc(C)c1 (stereo not shown)", "target": "CSF1R autoinhibited", "read-out": "cell-free assay", "technique": "competition with immobilised ligand", "concentration": "1 µM", "quantity": "remaining binding", "value": "100%"}
{"Compound": "C[C@@H]1CCN(c2nccc(-c3cnn4ncccc34)n2)C1", "target": "CSF1R", "read-out": "binding", "concentration": "1 µM", "quantity": "remaining binding", "value": "100%"}
{"Compound": "Cc1ccc(C(=O)NCc2ccsc2)cc1C#Cc1cn(C(C)C)c2ncnc(N)c12", "target": "CSF1R", "read-out": "enzyme activity", "action": "inhibitor", "concentration": "1 µM", "quantity": "activity vs control", "value": "8%"}
{"Compound": "CNC(=O)c1cc2c(Oc3ccc(NC(=O)C4(C(=O)Nc5ccc(F)cc5)CC4)cc3)ccnc2cc1OC", "target": "CSF1R", "read-out": "enzyme activity", "action": "inhibitor", "technique": "radiometric", "concentration": "1 µM", "quantity": "inhibition", "value": "98%"}
{"Compound": "COc1cc(Cl)c(C(=O)N[C@@H](CN[C@H]2CC[C@@H](N)CC2)Cc2ccc(C#N)cc2)cc1-c1ccc(CN[C@H](C)c2ccc(C)cc2)o1", "target": "CSF1R", "read-out": "enzyme activity", "action": "inhibitor", "concentration": "1 µM", "quantity": "remaining activity", "value": "111%"}
{"Compound": "CCS(=O)(=O)c1cc2cc(C[C@@](O)(CC(C)(C)c3ccc(F)cc3C(N)=O)C(F)(F)F)[nH]c2cn1", "target": "CSF1R autoinhibited", "read-out": "cell-free assay", "technique": "competition with immobilised ligand", "concentration": "1 µM", "quantity": "remaining binding", "value": "94%"}
{"Compound": "Cc1sc(C(=O)NC2COC2)cc1-n1cc(NC(=O)Nc2c(F)cccc2Cl)cn1", "target": "CSF1R", "read-out": "enzyme activity", "action": "inhibitor", "concentration": "10 µM", "quantity": "remaining activity", "value": "103%"}
